# Test results as given in ChEMBL document CHEMBL4396879, “Conjugation of Short Peptides to Dibenzodiazepinone-Type Muscarinic Acetylcholine Receptor Ligands Determines M2R Selectivity” (J Med Chem, 2019).
# Experiments:
# [1] = target: T1, Muscarinic acetylcholine receptors; M2 & M3 (Homo sapiens) (UniProt P20309+P08172); assay: Selectivity ratio of Ki for human muscarinic M3 receptor expressed in CHO-K9 cells to Ki for human muscarinic M2 receptor expressed in CHO-K9 cells; type: cell-based
# Procedure, shortened: (§1)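 Ratio of mean Ki values. Each Ki came from an individual [3H]NMS competition experiment at the given CHO-hMxR subtype, converting IC50 to Ki by Cheng-Prusoff before averaging.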
# [2] = target: T2, Muscarinic acetylcholine receptor M2 (Homo sapiens, UniProt P08172); assay: Displacement of [3H]-NMS from human muscarinic M2 receptor expressed in CHO-K9 cells after 3 hrs by microbeta2 scintillation counting method; type: cell-based
# T2 sequence (P08172 whole entry): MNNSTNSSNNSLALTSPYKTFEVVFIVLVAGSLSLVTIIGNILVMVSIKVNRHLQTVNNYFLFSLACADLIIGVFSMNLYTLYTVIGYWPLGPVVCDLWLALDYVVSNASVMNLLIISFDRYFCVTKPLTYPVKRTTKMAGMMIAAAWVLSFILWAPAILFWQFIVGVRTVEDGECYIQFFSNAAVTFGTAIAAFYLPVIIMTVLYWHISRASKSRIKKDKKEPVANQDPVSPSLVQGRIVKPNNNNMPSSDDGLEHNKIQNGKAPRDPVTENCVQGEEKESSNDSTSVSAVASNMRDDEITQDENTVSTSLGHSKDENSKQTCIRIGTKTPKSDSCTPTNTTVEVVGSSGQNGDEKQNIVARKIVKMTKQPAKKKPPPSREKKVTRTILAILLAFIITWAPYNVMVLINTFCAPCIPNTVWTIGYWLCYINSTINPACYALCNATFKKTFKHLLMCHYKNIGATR
# Procedure, shortened: (§2)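 [3H]NMS competition binding on intact CHO-hMxR cells in L15 medium with 1% BSA, 3 h at 22 ± 1 °C with gentle shaking. [3H]NMS was 0.2 nM (M1, M2, M3), 0.1 nM (M4) or 0.3 nM (M5). […] Cells were lysed in urea/acetic acid/Triton and counted by liquid scintillation. Ki from Cheng-Prusoff. Triplicates, ≥3 experiments.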
# [3] = Stability of the compound in human plasma used as 1:2 ratio of plasma to pH 7.4 PBS assessed as intact compound at 100 uM incubated for 48 hr by LC-MS analysis; type: ADME, cell-free; conditions: plasma diluted with PBS (1:2), read-out: Stability
# Procedure, shortened: (§3)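 Compound added at 100 μM (from 5 mM stock in acetonitrile/0.04% TFA 3:7) to heparinized human plasma/PBS pH 7.4 (1:2 v/v) with 10 μM 1-methyl-D-tryptophan as internal standard. Incubated shaking at 37 °C in triplicate. Aliquots were EtOH/acetonitrile-precipitated and analysed by RP-HPLC at 220 nm, with recovery correction against four-point calibrations.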
# [4] = target: T3, Muscarinic acetylcholine receptor M5 (Homo sapiens, UniProt P08912); assay: Displacement of [3H]-NMS from human muscarinic M5 receptor expressed in CHO-K9 cells after 3 hrs by microbeta2 scintillation counting method; type: cell-based; procedure, shortened: as §2
# T3 sequence (P08912 whole entry): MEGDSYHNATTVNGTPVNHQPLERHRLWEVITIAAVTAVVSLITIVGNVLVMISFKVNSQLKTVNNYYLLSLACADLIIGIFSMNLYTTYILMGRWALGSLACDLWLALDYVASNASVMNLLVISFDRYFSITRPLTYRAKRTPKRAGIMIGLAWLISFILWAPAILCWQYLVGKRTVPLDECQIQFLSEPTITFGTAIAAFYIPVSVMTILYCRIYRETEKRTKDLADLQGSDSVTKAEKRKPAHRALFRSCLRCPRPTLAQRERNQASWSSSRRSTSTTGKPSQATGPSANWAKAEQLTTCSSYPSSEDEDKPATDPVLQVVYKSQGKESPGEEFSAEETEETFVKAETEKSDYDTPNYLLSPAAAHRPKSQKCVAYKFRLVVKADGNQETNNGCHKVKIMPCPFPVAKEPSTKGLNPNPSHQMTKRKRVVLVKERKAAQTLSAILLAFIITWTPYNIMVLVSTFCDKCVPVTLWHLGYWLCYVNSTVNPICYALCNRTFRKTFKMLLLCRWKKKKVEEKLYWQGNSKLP
# [5] = target: Muscarinic acetylcholine receptor M2 and M4 (Homo sapiens) (UniProt P08173+P08172); assay: Selectivity ratio of Ki for human muscarinic M4 receptor expressed in CHO-K9 cells to Ki for human muscarinic M2 receptor expressed in CHO-K9 cells; type: cell-based; procedure, shortened: as §1
# [6] = target: T4, Muscarinic acetylcholine receptor M4 (Homo sapiens, UniProt P08173); assay: Displacement of [3H]-NMS from human muscarinic M4 receptor expressed in CHO-K9 cells after 3 hrs by microbeta2 scintillation counting method; type: cell-based; procedure, shortened: as §2
# T4 sequence (P08173 whole entry): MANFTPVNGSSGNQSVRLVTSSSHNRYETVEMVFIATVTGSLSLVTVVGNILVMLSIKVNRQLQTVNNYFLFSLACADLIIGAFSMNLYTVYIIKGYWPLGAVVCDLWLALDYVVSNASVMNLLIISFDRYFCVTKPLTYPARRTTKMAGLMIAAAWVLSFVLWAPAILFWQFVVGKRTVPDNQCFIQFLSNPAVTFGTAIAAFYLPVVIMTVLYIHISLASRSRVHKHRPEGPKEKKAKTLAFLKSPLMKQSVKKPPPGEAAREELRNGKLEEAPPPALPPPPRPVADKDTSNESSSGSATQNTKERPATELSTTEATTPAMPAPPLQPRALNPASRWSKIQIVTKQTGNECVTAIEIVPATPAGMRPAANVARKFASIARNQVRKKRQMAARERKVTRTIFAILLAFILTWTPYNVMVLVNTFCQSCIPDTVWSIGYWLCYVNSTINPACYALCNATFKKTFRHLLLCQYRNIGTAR
# [7] = Stability of the compound in human plasma:PBS of pH 7.4 (1:2) assessed as intact compound at 100 uM incubated for 1 hr by LC-MS analysis; type: ADME, cell-free; conditions: plasma diluted with PBS (1:2), read-out: Stability; procedure, shortened: as §3
# [8] = Stability of the compound in human plasma used as 1:2 ratio of plasma to pH 7.4 PBS assessed as intact compound at 100 uM incubated for 24 hr […]; type: ADME, cell-free; conditions: plasma diluted with PBS (1:2), read-out: Stability
# [9] = target: T5, Muscarinic acetylcholine receptor M2 and M5 (Homo sapiens) (UniProt P08172+P08912); assay: Selectivity ratio of Ki for human muscarinic M5 receptor expressed in CHO-K9 cells to Ki for human muscarinic M2 receptor expressed in CHO-K9 cells; type: cell-based; procedure, shortened: as §1
# [10] = Stability of the compound in human plasma used as 1:2 ratio of plasma to pH 7.4 PBS assessed as intact compound at 100 uM incubated for 6 hr […]; type: ADME, cell-free; conditions: plasma diluted with PBS (1:2), read-out: Stability
# [11] = target: Muscarinic acetylcholine receptors; M1 & M2 (Homo sapiens) (UniProt P11229+P08172); assay: Selectivity ratio of Ki for human muscarinic M1 receptor expressed in CHO-K9 cells to Ki for human muscarinic M2 receptor expressed in CHO-K9 cells; type: cell-based; procedure, shortened: as §1
# [12] = target: T6, Muscarinic acetylcholine receptor M3 (Homo sapiens, UniProt P20309); assay: Displacement of [3H]-NMS from human muscarinic M3 receptor expressed in CHO-K9 cells after 3 hrs by microbeta2 scintillation counting method; type: cell-based; procedure, shortened: as §2
# T6 sequence (P20309 whole entry): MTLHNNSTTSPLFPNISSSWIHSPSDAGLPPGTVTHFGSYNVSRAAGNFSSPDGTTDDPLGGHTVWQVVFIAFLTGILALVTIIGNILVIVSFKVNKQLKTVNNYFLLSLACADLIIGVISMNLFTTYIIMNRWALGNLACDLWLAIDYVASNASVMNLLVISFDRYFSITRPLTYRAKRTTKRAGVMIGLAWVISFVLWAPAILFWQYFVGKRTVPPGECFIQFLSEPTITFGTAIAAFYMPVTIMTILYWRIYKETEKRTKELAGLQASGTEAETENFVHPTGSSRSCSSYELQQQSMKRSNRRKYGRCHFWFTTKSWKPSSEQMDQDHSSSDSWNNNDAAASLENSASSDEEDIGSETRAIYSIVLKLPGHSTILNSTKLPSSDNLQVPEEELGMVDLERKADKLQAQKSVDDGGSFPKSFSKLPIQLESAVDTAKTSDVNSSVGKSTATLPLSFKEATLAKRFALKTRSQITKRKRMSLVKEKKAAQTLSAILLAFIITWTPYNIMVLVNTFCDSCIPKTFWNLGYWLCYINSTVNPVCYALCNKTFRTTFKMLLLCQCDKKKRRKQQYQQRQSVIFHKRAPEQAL
# [13] = target: T7, Muscarinic acetylcholine receptor M1 (Homo sapiens, UniProt P11229); assay: Displacement of [3H]-NMS from human muscarinic M1 receptor expressed in CHO-K9 cells after 3 hrs by microbeta2 scintillation counting method; type: cell-based; procedure, shortened: as §2
# T7 sequence (P11229 whole entry): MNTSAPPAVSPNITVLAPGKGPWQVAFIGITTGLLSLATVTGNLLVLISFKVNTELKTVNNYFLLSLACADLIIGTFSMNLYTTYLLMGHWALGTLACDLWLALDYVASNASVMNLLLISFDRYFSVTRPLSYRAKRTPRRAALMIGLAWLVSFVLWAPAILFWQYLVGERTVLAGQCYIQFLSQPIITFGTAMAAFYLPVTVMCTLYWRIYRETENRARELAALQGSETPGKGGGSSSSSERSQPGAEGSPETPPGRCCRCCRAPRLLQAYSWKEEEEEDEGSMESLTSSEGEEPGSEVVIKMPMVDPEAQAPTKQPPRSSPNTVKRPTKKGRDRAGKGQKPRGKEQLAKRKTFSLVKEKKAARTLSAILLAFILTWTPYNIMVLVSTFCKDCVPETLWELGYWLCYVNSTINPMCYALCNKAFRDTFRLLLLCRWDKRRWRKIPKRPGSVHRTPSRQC
# [14] = target: T1, Muscarinic acetylcholine receptors; M2 & M3 (Homo sapiens); assay: Selectivity ratio of Ki for human muscarinic M3 receptor expressed in stable CHO-K1 cells to Ki for human muscarinic M2 receptor expressed in stable CHO-K1 cells; type: cell-based
# [15] = target: T5, Muscarinic acetylcholine receptor M2 and M5 (Homo sapiens); assay: Selectivity ratio of Ki for human muscarinic M5 receptor expressed in stable CHO-K1 cells to Ki for human muscarinic M2 receptor expressed in stable CHO-K1 cells; type: cell-based
# [16] = target: T4, Muscarinic acetylcholine receptor M4; assay: Binding affinity to muscarinic M4 receptor (unknown origin) expressed in CHO cells; type: cell-based; procedure, shortened: as §2
# [17] = target: T3, Muscarinic acetylcholine receptor M5; assay: Binding affinity to muscarinic M5 receptor (unknown origin) expressed in CHO cells; type: cell-based; procedure, shortened: as §2
# [18] = target: T6, Muscarinic acetylcholine receptor M3; assay: Binding affinity to muscarinic M3 receptor (unknown origin) expressed in CHO cells; type: cell-based; procedure, shortened: as §2
# [19] = target: T7, Muscarinic acetylcholine receptor M1; assay: Binding affinity to muscarinic M1 receptor (unknown origin) expressed in CHO cells; type: cell-based; procedure, shortened: as §2
# [20] = target: T8, Muscarinic acetylcholine receptor M2 (Homo sapiens) (UniProt P08172); assay: Antagonist activity at human muscarinic M2 receptor expressed in HEK293 cells co-expressing HA-Galphaq/i5 assessed as inhibition of carbachol-induced IP1 accumulation pre-incubated for 30 mins followed by carbachol addition and measured after 1 hr by HTRF assay; type: functional, cell-based
# T8 sequence (whole entry): T2 sequence (P08172 whole entry)
# Procedure, shortened: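 HEK-293 cells transiently cotransfected (receptor plus HA-tagged Gαqi5), detached after 1 day and seeded at 10,000 cells/well for 24 h at 37 °C. Duplicates.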
# T1 sequence (P20309 whole entry, looked up, one chain of several): as the sequence (P20309 whole entry) above
SMILES,Ratio Ki [1],Ki [2],"remaining at 48 h, 100 µM [3]",Ki [4],Ratio Ki [5],Ki [6],"remaining at 1 h, 100 µM [7]","remaining at 24 h, 100 µM [8]",Ratio Ki [9],"remaining at 6 h, 100 µM [10]",Ratio Ki [11],Ki [12],Ki [13],Ratio Ki [14],Ratio Ki [15],Ki [16],Ki [17],Ki [18],Ki [19],inhibition [20]
CC(=O)N[C@@H](CCCNC(=N)N)C(=O)N[C@@H](CCCCN)C(=O)NCC(=O)NCCCCC1CCN(CC(=O)N2c3ccccc3NC(=O)c3ccccc32)CC1,620,1.48 nM,83%,363 nM,11,17.4 nM,> 99%,> 99%,260,> 99%,15,776 nM,22.9 nM,–,–,–,–,–,–,–
CCCN(CCC)CC1CCCCN1CCNC(=O)N1c2ccccc2C(=O)Nc2cccnc21 (centres undefined),–,–,–,–,–,–,–,–,–,–,–,–,–,11,89,–,–,–,–,–
CCN(CC)CCCCC1CCN(CC(=O)N2c3ccccc3C(=O)Nc3cccnc32)CC1,–,–,–,–,–,–,–,–,–,–,–,–,–,–,–,7.94 nM,1260 nM,100 nM,50.1 nM,–
CN1[C@@H]2CC[C@H]1C[C@@H](OC(=O)C(CO)c1ccccc1)C2 (some centres undefined),–,–,–,–,–,–,–,–,–,–,–,–,–,–,–,–,–,–,–,Dose-dependent effect
CC(=O)N[C@@H](C)C(=O)N[C@@H](C)C(=O)NCCCCC1CCN(CC(=O)N2c3ccccc3NC(=O)c3ccccc32)CC1,59,22.9 nM,–,1350 nM,3.7,79.4 nM,–,–,62,–,14,1380 nM,302 nM,–,–,–,–,–,–,–
CC(=O)N[C@@H](CCCCN)C(=O)N[C@@H](C)C(=O)N[C@@H](CCCNC(=N)N)C(=O)NCCCCC1CCN(CC(=O)N2c3ccccc3NC(=O)c3ccccc32)CC1,350,7.76 nM,–,427 nM,12,89.1 nM,–,–,56,–,15,2690 nM,115 nM,–,–,–,–,–,–,–
CC(=O)N[C@@H](CCCCN)C(=O)N[C@@H](Cc1ccc(O)cc1)C(=O)NCCN1CCN(CCCCC2CCN(CC(=O)N3c4ccccc4NC(=O)c4ccccc43)CC2)CC1,260,0.0794 nM,–,70.8 nM,12,1.12 nM,–,–,780,–,14,27.5 nM,1.41 nM,–,–,–,–,–,–,–
CC(=O)N[C@@H](Cc1ccc(O)cc1)C(=O)N[C@@H](CCCCN)C(=O)NCCCCC1CCN(CC(=O)N2c3ccccc3NC(=O)c3ccccc32)CC1,210,46.8 nM,–,708 nM,6.6,295 nM,–,–,15,–,1.8,10000 nM,87.1 nM,–,–,–,–,–,–,–
CC(=O)N[C@@H](Cc1c[nH]c2ccccc12)C(=O)N[C@@H](C)C(=O)N[C@@H](Cc1ccc(O)cc1)C(=O)NCCN1CCN(CCCCC2CCN(CC(=O)N3c4ccccc4NC(=O)c4ccccc43)CC2)CC1,410,0.0794 nM,–,30.9 nM,19,1.62 nM,–,–,390,–,27,35.5 nM,2.29 nM,–,–,–,–,–,–,–
CN1CC=C(c2nsnc2OCCCN2CCN(CCCCC3CCN(CC(=O)N4c5ccccc5NC(=O)c5ccccc54)CC3)CC2)CC1,180,0.0794 nM,–,33.9 nM,35,2.57 nM,–,–,230,–,20,13.2 nM,1.45 nM,–,–,–,–,–,–,–
